ChEMBL document CHEMBL4382263, “Spirostaphylotrichin X from a Marine-Derived Fungus as an Anti-influenza Agent Targeting RNA Polymerase PB2” (J Nat Prod, 2018)
Active and inactive are the calls of the source. The calls are words filed in the database; no cut-off is given here.

How the values were obtained:
Cynodon dactylon = test: Inhibition of seed germination in Cynodon dactylon at 100 ug/ml after 7 days; type: functional, organism-based
Summary of the method: (§1)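 Ten surface-sterilised seeds per well on agar. Test solution at 100 μg/mL in 5% EtOH added; three wells per sample. Incubated at 20 °C, 12:12 h photoperiod, 7 days; germination scored.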

Arabidopsis thaliana = test: Inhibition of seed germination in Arabidopsis thaliana at 100 ug/ml after 7 days; type: functional, organism-based; summary of the method: as §1
ACHN = test: Cytotoxicity against human ACHN cells by MTT assay; type: functional, cell-based
786-0 = test: Cytotoxicity against human 786-O cells by MTT assay; type: functional, cell-based
OS-RC-2 = test: Cytotoxicity against human OS-RC2 cells by MTT assay; type: functional, cell-based
HepG2 = test: Cytotoxicity against human HepG2 cells by MTT assay; type: functional, cell-based
SGC-7901 = test: Cytotoxicity against human SGC7901 cells by MTT assay; type: functional, cell-based
Escherichia coli = test: Antibacterial activity against Escherichia coli ATCC 25922; type: functional
Staphylococcus aureus = test: Antibacterial activity against Staphylococcus aureus subsp. aureus Rosenbach ATCC 25923; type: functional
[1] = system: Erysipelothrix rhusiopathiae; test: Antibacterial activity against Erysipelothrix rhusiopathiae ATCC 19414; type: functional
[2] = Antibacterial activity against Pasteurella multocida subsp. multocida ATCC 43137; type: functional
Influenza A virus [3] = test: Antiviral activity against Influenza A virus (A/PR/8/34(H1N1)) infected in MDCK cells assessed as reduction in virus-induced cytopathic effect by MTT assay; type: functional, organism-based; settings: A/Puerto Rico/8/1934(H1N1)
Summary of the method: (§2)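 MTT-based cytopathic-effect reduction assay in MDCK cells. Run in triplicate; IC50 reported as mean ± SD.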

[4] = biological target: Polymerase basic protein 2 (Influenza A virus (strain A/Puerto Rico/8/1934 H1N1), UniProt P03428); test: Binding affinity to Influenza A virus RNA polymerase PB2 by SPR assay
Summary of the method: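 PB2-cap protein (0.5 μM) immobilised on CM5 chip at pH 5.0. Compound injected at 7.8–125 nM for 180 s at 50 μL/min, 25 °C; chip regenerated with 50 mM NaOH. KD from fitted sensorgrams; reference compound included.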

Influenza A virus H3N2 = test: Antiviral activity against Influenza A virus (A/Aichi/2/68(H3N2)) infected in MDCK cells assessed as reduction in virus-induced cytopathic effect by MTT assay; type: functional, organism-based; settings: A/Aichi/2/1968(H3N2); summary of the method: as §2
[5] = Cytotoxicity against MDCK cells by MTT assay; type: cell-based, Canis lupus familiaris; settings: dog
Summary of the method: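 MDCK viability measured by MTT at concentrations up to 200 μM. Run in triplicate; CC50 reported.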

Influenza A virus [6] = test: Antiviral activity against Influenza A virus (A/FM-1/1/47(H1N1)) infected in MDCK cells assessed as reduction in virus-induced cytopathic effect by MTT assay; type: functional, organism-based; settings: A/Fort Monmouth/1/1947(H1N1); summary of the method: as §2
Influenza A virus [7] = test: Antiviral activity against Influenza A virus isolate 690 (H3) infected in MDCK cells assessed as reduction in virus-induced cytopathic effect by MTT assay; type: functional, organism-based; summary of the method: as §2
Influenza A virus [8] = test: Antiviral activity against Influenza A virus (A/PR/8/34(H1N1)) infected in MDCK cells assessed as reduction in plaque formation after 72 hrs by crystal violet staining based assay; type: functional, organism-based; settings: A/Puerto Rico/8/1934(H1N1)
Summary of the method: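 MDCK monolayers infected with PR8 at MOI 0.005 for 1 h at 37 °C. Overlay of serum-free MEM with serially diluted compound, 2% microcrystalline cellulose and 1.5 μg/mL trypsin. After 72 h, cells fixed and stained with 4% paraformaldehyde/2% crystal violet for 20 min; plaques assessed.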

Influenza A virus [9] = test: Antiviral activity against Influenza A virus (A/PR/8/34(H1N1)) infected in MDCK cells assessed as reduction in viral NP protein expression after 24 hrs by DAPI staining based fluorescence microscopic method; type: functional, organism-based; settings: A/Puerto Rico/8/1934(H1N1)
Summary of the method: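 MDCK cells infected at MOI 0.01 for 1 h, then given increasing concentrations for 24 h. Fixed in 4% paraformaldehyde and blocked with 3% BSA. Stained with anti-NP (1:200, overnight, 4 °C), then FITC secondary (4 h, RT); DAPI nuclear stain; fluorescence microscopy.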

Influenza A virus [10] = test: Antiviral activity against Influenza A virus (A/PR/8/34(H1N1)) infected in MDCK cells assessed as reduction in viral HA mRNA expression after 24 hrs by qRT-PCR method; type: functional, organism-based; settings: A/Puerto Rico/8/1934(H1N1)
Summary of the method: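 Infected MDCK cells treated with a concentration series for 24 h. Total RNA reverse-transcribed; viral HA mRNA quantified by qRT-PCR with GAPDH as internal control. Triplicate, mean ± SD.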

Influenza A virus [11] = test: Antiviral activity against Influenza A virus (A/PR/8/34(H1N1)) infected in MDCK cells assessed as reduction in viral NP protein expression after 24 hrs by Western blot method; type: functional, organism-based; settings: A/Puerto Rico/8/1934(H1N1)
Summary of the method: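 MDCK monolayers infected with PR8 at MOI 0.01 for 1 h at 37 °C, then given serial dilutions. At 24 h, lysates equalised for protein and run on 10% SDS-PAGE. NP detected with anti-NP (1:1000) and HRP secondary, β-actin as loading control; ECL read-out.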

Influenza A virus [12] = test: Antiviral activity against Influenza A virus (A/PR/8/34(H1N1)) infected in MDCK cells assessed as reduction in virus-induced cytopathic effect pretreated with virus for 30 mins followed by viral infection incubated for 30 mins and measured after 48 hrs by MTT assay; type: functional, organism-based; settings: A/Puerto Rico/8/1934(H1N1)
Summary of the method: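 Preinfection: PR8 (MOI 0.01) mixed with compound for 30 min at 37 °C, then added to MDCK cells for 30 min. Medium replaced with fresh medium containing 1 μg/mL TPCK-trypsin. Viability by MTT after a further 48 h.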

Influenza A virus [13] = test: Antiviral activity against Influenza A virus (A/PR/8/34(H1N1)) infected in MDCK cells assessed as reduction in virus-induced cytopathic effect treated post viral infection for 1 hr and measured after 48 hrs by MTT assay; type: functional, organism-based; settings: A/Puerto Rico/8/1934(H1N1)
Summary of the method: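 Postinfection: infected MDCK cells given increasing concentrations for 1 h at 37 °C, then medium replaced. Viability by MTT after a further 48 h.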

Influenza A virus [14] = test: Antiviral activity against Influenza A virus (A/PR/8/34(H1N1)) infected in MDCK cells assessed as reduction in virus-induced cytopathic effect co-treated with viral infection for 30 mins and measured after 48 hrs by MTT assay; type: functional, organism-based; settings: A/Puerto Rico/8/1934(H1N1)
Summary of the method: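 Entire-infection: virus–compound mixture (PR8, MOI 0.01, 30 min at 37 °C) added to MDCK cells. Unabsorbed virus removed; fresh medium with 1 μg/mL TPCK-trypsin plus compound added. Viability by MTT after 48 h.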

[15] = biological target: Hemagglutinin (Influenza A virus (A/Puerto Rico/8/1934(H1N1))) (UniProt P03452); test: Inhibition of Influenza A virus (A/PR/8/34(H1N1)) HA-mediated chicken erythrocytes hemagglutination preincubated for 30 mins followed by erythrocytes addition and measured for 1 hr
Summary of the method: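 Twofold serial compound dilutions mixed with PR8 at different titres for 30 min at RT. 0.5% chicken erythrocytes added; read after 1 h at 37 °C. Virus diluent without compound as negative control, PBS as blank.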

[16] = biological target: Neuraminidase (Influenza A virus (A/Puerto Rico/8/1934(H1N1))) (UniProt P03468); test: Inhibition of Influenza A virus (A/PR/8/34(H1N1)) NA assessed as reduction in viral particle release using 2-(4-methylumbelliferyl)-alpha-D-N-acetylneuraminic acid sodium as substrate preincubated for 30 mins followed by substrate addition and measured for 1 hr by fluorescence assay
Summary of the method: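 PR8 in reaction buffer mixed with twofold-diluted compound for 30 min at 37 °C. 20 μM MUNANA substrate added for 1 h at 37 °C; stopped with 14 mM NaOH. 4-MU fluorescence read at ex 340/em 440 nm.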

Influenza A virus [17] = test: Antiviral activity against Influenza A virus (A/PR/8/34(H1N1)) infected in MDCK cells assessed as reduction in viral NP production at 10 uM measured 10 hrs post infection by Western blot analysis; type: functional, organism-based; settings: Influenza A virus (A/Puerto Rico/8/1934(H1N1))
Summary of the method: (§3)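 Compound added to PR8-infected MDCK cells at defined time points covering the first replication cycle. At 10 h postinfection, NP measured by Western blot and HA mRNA by quantitative RT-PCR.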

Influenza A virus [18] = test: Antiviral activity against Influenza A virus (A/PR/8/34(H1N1)) infected in MDCK cells assessed as reduction in viral HA mRNA level at 10 uM measured 10 hrs post infection by qRT-PCR analysis; type: functional, organism-based; settings: Influenza A virus (A/Puerto Rico/8/1934(H1N1)); summary of the method: as §3
[19] = system: Influenza A virus (A/Puerto Rico/8/1934(H1N1)); test: Inhibition of RNA-dependent RNA polymerase in Influenza A virus (A/PR/8/34(H1N1)) infected in human 293T cells assessed as reduction in viral RNA level at 10 uM measured at 3 and 6 hrs post infection by RT-PCR method; type: cell-based
[20] = biological target: Polymerase basic protein 2 (Influenza A virus (strain A/Puerto Rico/8/1934 H1N1)) (UniProt P03428); test: Inhibition of fluorescently-labeled m7GTP binding to Influenza A virus RNA polymerase PB2 preincubated for 15 mins followed by m7GTP addition measured after 1 hr by HTRF assay
Summary of the method: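 PB2 protein preincubated with compound at different concentrations for 15 min at RT. Premixed fluorescent probe (m7GTP cap analogue) added; HTRF read after 1 h. Three independent experiments, mean ± SD.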

Polymerase basic protein 2, sequence (P03428 whole entry): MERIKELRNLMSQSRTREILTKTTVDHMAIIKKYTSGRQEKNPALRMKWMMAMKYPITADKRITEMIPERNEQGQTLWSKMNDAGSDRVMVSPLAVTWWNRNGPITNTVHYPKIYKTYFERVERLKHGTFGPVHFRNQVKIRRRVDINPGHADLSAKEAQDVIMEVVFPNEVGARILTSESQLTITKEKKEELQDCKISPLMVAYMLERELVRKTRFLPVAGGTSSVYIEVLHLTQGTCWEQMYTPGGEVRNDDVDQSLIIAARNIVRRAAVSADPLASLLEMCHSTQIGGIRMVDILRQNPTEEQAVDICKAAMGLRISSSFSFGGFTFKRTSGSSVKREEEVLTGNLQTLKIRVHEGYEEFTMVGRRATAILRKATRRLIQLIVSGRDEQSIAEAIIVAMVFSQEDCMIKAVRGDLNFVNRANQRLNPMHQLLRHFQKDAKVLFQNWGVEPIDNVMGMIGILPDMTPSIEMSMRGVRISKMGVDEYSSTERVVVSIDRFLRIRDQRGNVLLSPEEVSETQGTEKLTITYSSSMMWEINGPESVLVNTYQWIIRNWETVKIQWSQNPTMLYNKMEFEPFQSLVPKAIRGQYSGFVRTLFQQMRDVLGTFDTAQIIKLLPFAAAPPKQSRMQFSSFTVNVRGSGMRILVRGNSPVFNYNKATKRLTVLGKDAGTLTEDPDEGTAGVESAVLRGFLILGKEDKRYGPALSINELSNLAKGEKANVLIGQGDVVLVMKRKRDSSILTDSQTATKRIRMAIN
Hemagglutinin (Influenza A virus (A/Puerto Rico/8/1934(H1N1))), sequence (P03452 whole entry): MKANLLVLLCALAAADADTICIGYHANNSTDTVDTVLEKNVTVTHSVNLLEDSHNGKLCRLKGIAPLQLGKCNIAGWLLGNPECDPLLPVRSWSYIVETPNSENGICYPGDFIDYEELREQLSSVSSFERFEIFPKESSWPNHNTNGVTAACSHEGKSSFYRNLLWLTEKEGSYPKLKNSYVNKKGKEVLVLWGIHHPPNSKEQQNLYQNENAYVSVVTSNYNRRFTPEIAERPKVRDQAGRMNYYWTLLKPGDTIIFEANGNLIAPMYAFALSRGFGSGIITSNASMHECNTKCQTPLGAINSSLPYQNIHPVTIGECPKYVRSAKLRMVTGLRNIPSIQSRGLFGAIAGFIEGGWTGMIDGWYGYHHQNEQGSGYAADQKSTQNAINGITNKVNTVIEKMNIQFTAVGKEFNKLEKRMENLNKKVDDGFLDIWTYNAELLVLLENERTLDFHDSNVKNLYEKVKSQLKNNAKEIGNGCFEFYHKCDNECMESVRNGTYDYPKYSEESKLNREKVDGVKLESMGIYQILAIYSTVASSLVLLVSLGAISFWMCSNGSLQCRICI
Polymerase basic protein 2 (Influenza A virus (strain A/Puerto Rico/8/1934 H1N1)), sequence (P03428 whole entry, looked up): as the sequence (P03428 whole entry) above
Neuraminidase (Influenza A virus (A/Puerto Rico/8/1934(H1N1))), sequence (P03468 whole entry): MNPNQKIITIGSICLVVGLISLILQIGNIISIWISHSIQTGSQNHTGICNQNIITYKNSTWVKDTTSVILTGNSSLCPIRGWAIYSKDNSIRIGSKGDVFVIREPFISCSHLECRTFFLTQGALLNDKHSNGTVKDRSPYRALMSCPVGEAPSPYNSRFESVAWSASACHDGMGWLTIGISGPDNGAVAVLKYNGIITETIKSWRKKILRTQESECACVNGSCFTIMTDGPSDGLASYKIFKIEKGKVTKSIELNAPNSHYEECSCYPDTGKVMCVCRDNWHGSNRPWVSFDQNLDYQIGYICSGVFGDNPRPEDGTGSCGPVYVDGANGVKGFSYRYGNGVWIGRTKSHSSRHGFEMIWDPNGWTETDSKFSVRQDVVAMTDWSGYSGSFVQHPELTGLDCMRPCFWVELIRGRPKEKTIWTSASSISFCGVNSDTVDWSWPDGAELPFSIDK

| SMILES | inhibition (Cynodon dactylon) | inhibition (Arabidopsis thaliana) | IC50 (ACHN) [µM] | IC50 (786-0) [µM] | IC50 (OS-RC-2) [µM] | IC50 (HepG2) [µM] | IC50 (SGC-7901) [µM] | MIC (Escherichia coli) [µg/mL] | MIC (Staphylococcus aureus) [µg/mL] | MIC [1] [µg/mL] | MIC [2] [µg/mL] | IC50 (Influenza A virus [3]) [µM] | Kd [4] [µM] | inhibition [19] | further results |
| --- | --- | --- | --- | --- | --- | --- | --- | --- | --- | --- | --- | --- | --- | --- | --- |
| C=C1[C@H](O)[C@@]2(C(=O)N1OC)/C(=C\CC)C=CC(=O)[C@H]2O | inactive | inactive | > 50 | > 50 | > 50 | > 50 | > 50 | > 100 | > 100 | > 100 | > 100 | 21 | – | – | – |
| O=c1oc2cc(O)cc(O)c2c2ccccc12 | – | – | – | – | – | – | – | – | – | – | – | – | 3.6 | – | – |
| CC/C=C1/C=CC(=O)[C@@H](O)[C@]12C(=O)N(OC)[C@@](C)(OC)[C@@H]2O | inactive | inactive | > 50 | > 50 | > 50 | > 50 | > 50 | > 100 | > 100 | > 100 | > 100 | 1.6 | 0.077 | Active | IC50 (Influenza A virus H3N2): 4.1 µM; CC50 [5]: > 200 µM; IC50 (Influenza A virus [6]): 5.5 µM; IC50 (Influenza A virus [7]): 1.7 µM; Activity (Influenza A virus [8]): Dose-dependent effect; Activity (Influenza A virus [9]): Dose-dependent effect; Activity (Influenza A virus [10]): Dose-dependent effect; Activity (Influenza A virus [11]): Dose-dependent effect; Activity (Influenza A virus [12]): inactive; Activity (Influenza A virus [13]): Active; Activity (Influenza A virus [14]): Active; inhibition [15]: inactive; inhibition [16]: inactive; Activity (Influenza A virus [17]): Active; Activity (Influenza A virus [18]): Active; inhibition [20]: Dose-dependent effect |
| CCC(CC)[C@H](NC(C)=O)[C@@H]1[C@H](O)[C@@H](C(=O)O)C[C@H]1NC(=N)N | – | – | – | – | – | – | – | – | – | – | – | – | – | inactive | – |
